From PubChem
UPR CHOP act: activators of apoptotic arm of unfolded protein response (CHOP); CHO-CHOP luciferase reporter, UPR activation, luminescence; percent of tunicamycin response over DMSO baseline; activation, % at 10 µM; actives 0.34% (n = 330,000);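 active = at 10 µM dose, activation of 40% or more, normalized to positive control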
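measured by = luciferase luminescence | assay system = CHO-CHOP cells, stable luciferase reporter of PERK-eIF2a-CHOP signalling | amount = 500 reporter cells seeded per well | timing = 6 h compound exposure at 37 °C after overnight seeding | controls = positive tunicamycin 10 µg/mL, negative DMSO alone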
XBP1 UPR activ: adaptive UPR (XBP1) activation | CHO-XBP1 luciferase reporter, IRE1-XBP1 UPR activation, luminescence; percent of tunicamycin response, DMSO as zero | activation, % at 20 µM | actives 0.33% (n = 330,000) | AID 463104;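 active = versus positive control, 20 µM dose yields 30% or more activation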
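Material: CHO cell line with stable XBP1 luciferase reporter; schedule: 16-18 h cell attachment at 37 °C, then 6 h compound exposure; signal: glow luminescence from Steady-Glo reagent; medium: serum-containing F12 medium, 10% FBS; benchmarks: tunicamycin 10 µg/mL and vehicle-only wells; read-out: percent activation relative to tunicamycin reference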
CHOP inh: CHOP inhibition in unfolded protein response; CHO-K1 CHOP-promoter luciferase, tunicamycin-induced, 15-18 h; inhibition, % at 10 µM; actives 3.8% (n = 220,000); AID 2732;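 active = compounds that reduced the stress-induced luciferase reporter signal by more than about 70% of percent inhibition, limit read from the data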
GAA850 FXN act: increases GAA850 frataxin promoter reporter activity; HEK293 lucGAA850 FXN promoter luciferase reporter, 24 h; percent of 10 µM SAHA response; activation, % at 6 µM; actives 0.56% (n = 360,000); AID 540364;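 active = activation above the average of all compounds screened plus 3 SD, cutoff fixed separately per campaign, cut at about 7.5% in these data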
UPR CHOP confirm: confirmation of apoptotic unfolded protein response (CHOP) activators | shares compounds with UPR CHOP act | CHO-CHOP cells, CHOP-luciferase reporter luminescence; percent of tunicamycin response, DMSO as zero | activation, % at 10 µM | actives 64% (n = 1,000) | AID 463112; in the data active = activation above about 33%
Numbers stand for hits; i = inactive; nt = no result shown. This excerpt belongs to a sample that is enriched for hits.

SMILES	UPR CHOP act	XBP1 UPR activ	CHOP inh	GAA850 FXN act	UPR CHOP confirm
COc1ccc(/C=N/Nc2cc(C)nc(-n3nc(C)cc3C)n2)cc1	52	i	i	i	33
CCOC(=O)C1(C)CCCCN1C(=O)c1ccoc1 (configuration not stated)	nt	nt	nt	i	nt
O=C(CN1CCN(c2ccccc2F)CC1)c1ccc(O)c(O)c1	108	49	nt	i	41
O=C(CSc1ncccn1)NC(=O)NC1CCCC1	nt	nt	nt	i	nt
COc1ccc(OC)c(N=Cc2c(O)c3ccccc3oc2=O)c1	134	219	nt	i	114
Oc1c(CN2CCc3ccccc3C2)cc(Cl)c2cccnc12	86	i	nt	i	325
O=C(CCC(=O)Nc1ccc(Cl)cc1Cl)N/N=C/c1ccc([N+](=O)[O-])o1	193	i	i	i	107
O=C(NCc1cccnc1)/C(=C/c1ccc(-c2cccc(Cl)c2)o1)S(=O)(=O)c1ccccc1	83	i	94	i	114
O=C(N/N=C/C=C/c1cccc([N+](=O)[O-])c1)C(O)c1ccccc1 (configuration not stated)	i	i	i	i	nt
O=C(NC1CCCC(C(F)(F)F)C1)c1ccc([N+](=O)[O-])o1 (configuration not stated)	64	i	nt	i	i
CCOC(=O)C1=C(C)NC(=O)NC1c1cn(-c2ccccc2)nc1-c1cccs1 (configuration not stated)	i	i	i	i	nt
Oc1c(Cl)cc(CN2CCOCC2)c2cccnc12	134	i	nt	i	128
CCCC(=O)N1CCOCC1c1cc(C(=O)NCc2ccccc2)no1 (configuration not stated)	nt	nt	nt	i	nt
COc1ccc(NC(=O)C[C@H]2C(=O)N(Cc3ccccc3)C[C@@H]2CSC)cc1	nt	nt	nt	i	nt
O=C(CCl)Nc1ccc(-c2ccccc2)cc1	43	i	i	i	47
CCOC(=O)c1ccc(N=C2C(=S)N(c3ccc(C(=O)OCC)cc3)C(=N)N2/N=C/c2ccccc2)cc1	53	i	i	i	37
Cc1ccccc1NCC(=O)N/N=C/c1ccc([N+](=O)[O-])cc1	i	i	i	i	nt
O=C1NC(Cc2ccccc2)c2nc3ccc(F)cc3c(=O)n2-c2ncccc21 (configuration not stated)	nt	nt	nt	i	nt
CCc1nc2ccc(C(=O)NCCCN3CCCC3=O)cn2c1N(C)C(=O)Nc1ccccc1OC	nt	nt	nt	i	nt
CCN1C(=O)[C@H]2[C@@H](c3ccc(C)cc3)N3C(=O)N(c4cccc(F)c4)C(=O)[C@@]3(CC)[C@H]2C1=O	i	i	nt	i	nt
CC1=CC(C)(C)Nc2ccc(OC(=O)CN3C(=O)CCC3=O)cc21	87	i	i	i	92
O=C1OCC/C1=C\c1ccc2c(c1)OCO2	i	i	i	i	nt
COc1ccc(-c2ccc(C(=O)N3CCOCC3)c3occc23)c(C)c1	nt	nt	nt	i	nt
CC(C)c1ccc(/C=C(\c2nc3ccccc3[nH]2)S(=O)(=O)c2ccccc2)cc1	69	i	i	i	106
O=C(Nc1nc2ccccc2s1)c1ccc([N+](=O)[O-])o1	73	i	nt	i	i
SMILES	UPR CHOP act	XBP1 UPR activ	CHOP inh	GAA850 FXN act	UPR CHOP confirm
O=C(Cc1ccc(F)cc1)NC1CCSC1=O (configuration not stated)	41	i	i	i	i
CC1(C(=O)NS(=O)(=O)c2ccc(F)cc2F)CCN1C(=O)Cc1cccc2ccccc12 (configuration not stated)	nt	nt	nt	i	nt
CCC(C)Sc1nc2c(cnn2-c2ccc(C)cc2)c(=O)[nH]1 (configuration not stated)	i	i	i	i	nt
Cc1ccc(S(=O)(=O)N(C)C[C@H]2OCCCC[C@@H](C)Oc3ccc(NC(=O)Cc4ccccc4)cc3C(=O)N([C@H](C)CO)C[C@@H]2C)cc1	nt	nt	nt	i	nt
OC(c1ccc(Cl)c(F)c1)c1ncc(-c2ccc(F)cc2)[nH]1 (configuration not stated)	nt	nt	nt	i	nt
COc1cc(C(O)c2nc(-c3cccc4cccnc34)cs2)ccc1F (configuration not stated)	nt	nt	nt	i	nt
CCC(CC)C(=O)N(C)c1c(C)nc2c(OCc3ccc(C(F)(F)F)cc3)cccn12	nt	nt	nt	i	nt
O=C1Nc2ccccc2/C1=C\C(=O)c1ccccc1	98	i	nt	i	237
COc1ccc(C2Nc3ccc4ccccc4c3-c3c2c(=O)oc2ccccc32)cc1 (configuration not stated)	49	134	i	i	47
S=C(Nc1ccccc1)Nc1ccc(Cl)cc1Cl	i	i	i	i	nt
Cn1c(=O)c(/C=C/c2ccc(F)cc2)nc2ccccc21	nt	nt	i	i	nt
CN(C)C(=O)CSc1cccc2cccnc12	214	i	i	i	205
COC1=C(c2ccccc2)C(=O)c2ccccc2C1=O	i	i	i	i	nt
